Laboratory results taken from ChEMBL document CHEMBL4400560, “Discovery and optimization of novel piperazines as potent inhibitors of fatty acid synthase (FASN)” (Bioorg Med Chem Lett, 2019).
Converted amounts (≈) assume the structure as drawn.

Experiments:
[1] = Stability in mouse liver microsomes assessed as compound remaining after 30 mins; format: ADME, Microsome; details: read-out: Stability
How it was run: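 Mouse liver microsomes, 30-min incubation. Result expressed as percent of parent remaining.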

Fatty acid synthase [2] = biological target: T1, Fatty acid synthase (Homo sapiens, UniProt P49327); experiment: Inhibition of full length recombinant human FASN using acetyl-CoA/malonyl-CoA as substrate preincubated for 60 mins followed by substrate addition and measured after 90 mins in presence of NADPH
T1 sequence (P49327 whole entry): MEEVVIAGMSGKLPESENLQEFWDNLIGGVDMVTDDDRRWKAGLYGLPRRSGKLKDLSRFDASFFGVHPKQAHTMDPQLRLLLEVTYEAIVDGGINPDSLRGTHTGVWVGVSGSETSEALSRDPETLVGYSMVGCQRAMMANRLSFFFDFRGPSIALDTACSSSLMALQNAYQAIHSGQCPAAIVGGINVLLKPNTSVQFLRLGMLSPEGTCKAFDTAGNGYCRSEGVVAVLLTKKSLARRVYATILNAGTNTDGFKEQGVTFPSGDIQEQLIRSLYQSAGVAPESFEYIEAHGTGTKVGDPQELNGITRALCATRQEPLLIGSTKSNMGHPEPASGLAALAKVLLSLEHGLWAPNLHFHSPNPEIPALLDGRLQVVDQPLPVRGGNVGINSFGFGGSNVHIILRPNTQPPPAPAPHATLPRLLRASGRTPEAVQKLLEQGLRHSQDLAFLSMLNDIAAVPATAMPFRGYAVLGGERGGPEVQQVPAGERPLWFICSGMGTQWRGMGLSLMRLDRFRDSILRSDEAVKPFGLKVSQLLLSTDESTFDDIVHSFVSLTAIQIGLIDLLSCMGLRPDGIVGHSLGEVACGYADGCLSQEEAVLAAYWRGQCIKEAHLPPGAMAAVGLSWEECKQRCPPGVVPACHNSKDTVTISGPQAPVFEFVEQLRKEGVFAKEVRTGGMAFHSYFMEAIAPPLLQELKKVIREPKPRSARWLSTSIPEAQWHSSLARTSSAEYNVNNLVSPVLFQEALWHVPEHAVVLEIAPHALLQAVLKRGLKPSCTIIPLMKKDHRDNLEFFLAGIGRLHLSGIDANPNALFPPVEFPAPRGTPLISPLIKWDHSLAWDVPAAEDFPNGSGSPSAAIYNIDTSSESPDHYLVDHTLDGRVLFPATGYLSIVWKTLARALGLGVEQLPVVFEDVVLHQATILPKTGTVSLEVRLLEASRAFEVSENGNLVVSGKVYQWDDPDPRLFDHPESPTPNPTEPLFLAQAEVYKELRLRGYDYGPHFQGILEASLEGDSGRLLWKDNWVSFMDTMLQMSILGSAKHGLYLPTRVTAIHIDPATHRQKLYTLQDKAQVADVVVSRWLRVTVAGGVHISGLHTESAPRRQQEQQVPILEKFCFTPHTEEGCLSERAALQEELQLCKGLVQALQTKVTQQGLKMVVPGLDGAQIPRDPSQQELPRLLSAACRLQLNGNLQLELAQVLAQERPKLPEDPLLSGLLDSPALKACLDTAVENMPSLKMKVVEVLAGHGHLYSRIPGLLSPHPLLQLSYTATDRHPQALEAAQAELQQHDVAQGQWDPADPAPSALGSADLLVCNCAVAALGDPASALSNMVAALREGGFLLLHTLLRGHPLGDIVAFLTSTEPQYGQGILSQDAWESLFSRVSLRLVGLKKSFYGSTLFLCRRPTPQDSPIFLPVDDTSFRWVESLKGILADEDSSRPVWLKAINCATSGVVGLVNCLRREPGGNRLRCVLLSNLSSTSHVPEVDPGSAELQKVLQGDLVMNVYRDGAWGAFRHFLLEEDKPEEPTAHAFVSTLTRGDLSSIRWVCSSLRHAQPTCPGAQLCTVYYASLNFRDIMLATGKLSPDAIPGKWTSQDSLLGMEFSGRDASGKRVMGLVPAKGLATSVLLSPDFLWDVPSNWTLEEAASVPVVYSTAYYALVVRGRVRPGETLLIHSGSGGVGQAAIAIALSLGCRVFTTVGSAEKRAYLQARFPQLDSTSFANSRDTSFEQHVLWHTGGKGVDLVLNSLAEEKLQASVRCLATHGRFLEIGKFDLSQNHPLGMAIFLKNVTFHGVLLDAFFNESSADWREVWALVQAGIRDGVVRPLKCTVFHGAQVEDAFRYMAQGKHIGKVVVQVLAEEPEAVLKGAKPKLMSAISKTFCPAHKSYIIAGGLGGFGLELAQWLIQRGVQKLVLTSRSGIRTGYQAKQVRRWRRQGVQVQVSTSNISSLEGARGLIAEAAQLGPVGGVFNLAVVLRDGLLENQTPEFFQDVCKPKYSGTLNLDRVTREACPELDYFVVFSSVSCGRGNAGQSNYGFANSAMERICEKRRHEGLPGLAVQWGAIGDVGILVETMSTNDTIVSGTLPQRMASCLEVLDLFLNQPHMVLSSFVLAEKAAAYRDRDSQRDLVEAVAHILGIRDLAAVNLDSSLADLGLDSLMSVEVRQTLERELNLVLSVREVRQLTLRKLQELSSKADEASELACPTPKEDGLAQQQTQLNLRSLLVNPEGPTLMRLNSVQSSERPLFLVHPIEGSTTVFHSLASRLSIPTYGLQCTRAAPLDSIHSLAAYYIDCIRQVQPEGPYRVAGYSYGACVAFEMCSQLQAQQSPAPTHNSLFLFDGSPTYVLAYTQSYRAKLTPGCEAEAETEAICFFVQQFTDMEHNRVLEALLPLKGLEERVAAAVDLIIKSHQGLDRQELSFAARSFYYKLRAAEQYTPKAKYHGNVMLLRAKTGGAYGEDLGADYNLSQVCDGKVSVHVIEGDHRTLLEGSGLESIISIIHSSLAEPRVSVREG
How it was run: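 Full-length recombinant human FASN. CoA released is detected as a fluorescent conjugate with the coumarin maleimide CPM. IC50 is the mean of at least two separate runs.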

PC-3 = experiment: Antiproliferative activity against human PC3 cells after 96 hrs by MTT assay; format: functional, cell-based; details: PC-3, 96 h
How it was run: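 PC3 prostate cancer cells grown in medium with 10% lipid-reduced serum, a condition in which growth depends on de novo lipogenesis, in the presence of inhibitor. Antiproliferative IC50 reported as the mean of at least two separate runs.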

Fatty acid synthase [3] = biological target: T1, Fatty acid synthase; experiment: Inhibition of FASN in human BT474 cells preincubated for 1 hr followed by [14C]-acetate addition and measured after 4 hrs by scintillation counting assay; format: cell-based
How it was run: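 BT474 breast cancer cells given 14C-acetate, which cellular FASN incorporates via acetyl-CoA into newly made radiolabeled palmitate. IC50 for blocking this incorporation is the mean of at least two separate runs.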

[4] = Kinetic solubility of compound at pH 7.4; format: physicochemical; details: buffer, read-out: Kinetic_solubility
How it was run: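 Kinetic solubility measured at pH 7.4.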

[5] = Stability in mouse hepatocytes after 1 hr; format: ADME, cell-based, Hepatocyte; details: read-out: Stability
[6] = Stability in mouse liver S9 fraction after 1 hr; format: ADME, subcellular; details: read-out: Stability
[7] = AUC in mouse at mg/kg, po; format: ADME, organism-based; design: concentration or dose not given beside the values; details: in vivo
How it was run: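 Mouse oral PK study at 5 mg/kg p.o., with plasma exposure taken as AUC0-8h.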

SMILES	remaining at 0.5 h [1]	IC50 (Fatty acid synthase [2])	IC50 (PC-3)	IC50 (Fatty acid synthase [3])	solubility kinetic [4]	remaining at 1 h [5]	remaining at 1 h [6]	AUC [7]
O=C(c1ccc(-c2nc3cc(Cl)ccc3o2)cc1)N1CCN(C(=O)C2(O)CC2)CC1	85%	69 nM	49 nM	136 nM	6 µM (≈ 2.56 µg/mL)			
O=C(c1ccc(-c2ccc3cnccc3c2)cc1)N1CCN(C(=O)C2(O)CC2)CC1	45%	13 nM	13 nM	11 nM	77 µM (≈ 30.9 µg/mL)	1%	0%	0.1 µM·h
O=C(c1ccc(-c2cnc3ccccc3c2)cc1)N1CCN(C(=O)C2(O)CC2)CC1	86%	10 nM		12 nM	82 µM (≈ 32.9 µg/mL)			
O=C(c1ccc(-c2ccccc2)cc1)N1CCN(C(=O)[C@H]2CCCO2)CC1	100%	1100 nM						
Cn1c(-c2ccc(C(=O)N3CCN(C(=O)C4(O)CC4)CC3)cc2)cc2ccccc21	83%	33 nM	25 nM	70 nM	0.3 µM (≈ 0.121 µg/mL)			
Cn1ccc2cc(-c3ccc(C(=O)N4CCN(C(=O)C5(O)CC5)CC4)cc3)ccc21	81%	12 nM		19 nM	3 µM (≈ 1.21 µg/mL)			
O=C(c1ccc(-c2ccccc2)cc1)N1CCN(C(=O)[C@@H]2CCCO2)CC1	65%	≥ 50000 nM						
